Here are results for 21 molecules from ChEMBL document CHEMBL4765486, “Novel Nonsecosteroidal Vitamin D Receptor Modulator Combined with Gemcitabine Enhances Pancreatic Cancer Therapy through Remodeling of the Tumor Microenvironment” (J Med Chem, 2021).

The source made the active and inactive calls.

The target of data set [1] is T1, Vitamin D3 receptor (Homo sapiens) (UniProt P11473).
T1 sequence (whole entry): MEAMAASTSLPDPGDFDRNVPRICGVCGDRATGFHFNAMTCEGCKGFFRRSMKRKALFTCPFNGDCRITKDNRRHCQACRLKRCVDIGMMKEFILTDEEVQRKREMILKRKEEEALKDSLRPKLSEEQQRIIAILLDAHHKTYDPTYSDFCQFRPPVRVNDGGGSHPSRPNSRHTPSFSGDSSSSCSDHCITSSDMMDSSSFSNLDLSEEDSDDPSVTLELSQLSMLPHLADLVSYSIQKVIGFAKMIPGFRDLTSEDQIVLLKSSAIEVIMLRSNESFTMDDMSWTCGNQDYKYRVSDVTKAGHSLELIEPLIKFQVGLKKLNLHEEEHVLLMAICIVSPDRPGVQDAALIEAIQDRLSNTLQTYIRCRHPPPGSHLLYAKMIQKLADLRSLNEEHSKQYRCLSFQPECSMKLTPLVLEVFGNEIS
Description: Binding affinity to VDR (unknown origin) at 1 uM by fluorescence polarization assay relative to calcipotriol. The procedure, abridged:
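PolarScreen VDR competitor fluorescence polarization assay with compounds at 1 μM in triplicate. Read-out used 535 nm excitation and 590 nm emission filters.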
Background: Fluorescence polarisation rises when a labelled molecule tumbles more slowly, as on binding a larger partner.

Data set [2] is described as follows: Cytotoxicity against rat LTC-14 cells assessed as reduction in cell proliferation incubated for 24 hrs by MTT assay. The format is cell-based. The settings on record: LTC-14, 24 h. A general note: Tetrazolium assays rely on reduction of a dye to a coloured formazan, in cell work by metabolically active cells.
For data set [3], the system named is LTC-14. Description: Inhibition of rat LTC-14 cell activation assessed decrease in TGF-beta1 induced Colla1 mRNA expression at 0.5 uM incubated for 24 hrs by q-PCR analysis. The format is functional. A digest of the protocol:
(§1)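 Immortalized rat PSC line LTC-14, about 1×10^5 cells per well, was grown 24 h at 37 °C in 5% CO2. Cells then received compound (0.5 μM) plus TGF-β1 for 24 h; TGF-β1 is stated as 0.5 ng/mL in the text and 5 ng/mL in the methods. Col1a1 and Acta2 mRNA were measured by RT-qPCR. Mean ± SD versus TGF-β1 alone.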

Data set [4] has as its system LTC-14. Description: Inhibition of rat LTC-14 cells activation assessed decrease in TGF-beta1 induced Acta2 mRNA expression at 0.5 uM incubated for 24 hrs by q-PCR analysis. The class given is functional, cell-based. A digest of the protocol:
as §1

The test system of data set [5] is LTC-14. Description: Inhibition of rat LTC-14 cells activation assessed decrease in TGF-beta1 induced collagen 1 protein expression at 0.5 uM incubated for 24 hrs by Western blot analysis. The class given is functional, cell-based. The procedure, abridged:
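LTC-14 cells were treated for 24 h with compound (0.5 μM) plus TGF-β1 (0.5 ng/mL in the text, 5 ng/mL in the methods). Lysates were run on 10% SDS-PAGE, transferred to PVDF and probed with rabbit anti-collagen I, with β-actin as reference. Bands were quantified by densitometry versus TGF-β1 alone.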
Background: Immunoblotting shows a protein as a band on a membrane.

Data set [6] concerns LTC-14. Description: Inhibition of rat LTC-14 cells activation assessed as inhibition of PDGFA mRNA expression at 0.5 uM treated under conditioned media of DSL-6A/C1 cells for 24 hrs by q-PCR analysis. The class given is functional, cell-based. A digest of the protocol:
(§2)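 LTC-14 PSCs were exposed for 24 h to conditioned medium from rat DSL-6A/C1 cancer cells containing compound at 0.5 μM. Pdgfa, Pdgfb, Fgf2, Hgf and Periodin mRNA were quantified by RT-qPCR. Three repeats, mean ± SD versus CM alone.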

In data set [7] the test system is LTC-14. Description: Inhibition of rat LTC-14 cells activation assessed as inhibition of PDGFB mRNA expression at 0.5 uM treated under conditioned media of DSL-6A/C1 cells for 24 hrs by q-PCR analysis. The class given is functional, cell-based. The procedure, abridged:
as §2

For data set [8], the system named is LTC-14. Description: Inhibition of rat LTC-14 cells activation assessed as inhibition of Fgf mRNA expression at 0.5 uM treated under conditioned media of DSL-6A/C1 cells for 24 hrs by q-PCR analysis. The format is functional, cell-based. The procedure, abridged: as §2
Data set [9] relates to LTC-14. Description: Inhibition of rat LTC-14 cells activation assessed as inhibition of Hgf mRNA expression at 0.5 uM treated under conditioned media of DSL-6A/C1 cells for 24 hrs by q-PCR analysis. The format is functional, cell-based. A digest of the protocol: as §2
Data set [10] relates to LTC-14. Description: Inhibition of rat LTC-14 cells activation assessed as inhibition of Periodin-mRNA expression at 0.5 uM treated under conditioned media of DSL-6A/C1 cells for 24 hrs by q-PCR analysis. The class given is functional, cell-based. A digest of the protocol: as §2
Data set [11] is described as follows: Cytotoxicity against rat DSL-6A/C1 cells assessed as reduction in cell proliferation at 0.5 uM incubated for 24 hrs by MTT assay. The class given is cell-based. The note with it: dsl-6a/c1, 24 h.

Take `CCn1cc(C(CC)(CC)c2ccc(OCC(C)O)c(C)c2)cc1C(=O)NCCN1CCCCC1` (configuration not stated): in data set [1], the RBA entry was “inactive”. The IC50 in data set [2] is over 10 µM. Further, the inhibition result with LTC-14 [3], with LTC-14 [4], in the data set on LTC-14 [5], in the data set with LTC-14 [6], in the data set with LTC-14 [7] and in the data set on LTC-14 [8] was “Active” throughout. For the same molecule, the inhibition result in the data set with LTC-14 [9] and in the data set on LTC-14 [10] was “Active” each time. In data set [11], the Activity result is “Non-Toxic”.
In the case of `CCN(CC)CCNC(=O)c1ccc(C(CC)(CC)c2ccc(OCCC(C)(C)O)c(C)c2)n1CC`, in [1], the RBA turned out to be 36%. Further, the IC50 in [2] was over 10 µM. Besides, the inhibition entry in the data set on LTC-14 [3], in the data set on LTC-14 [4], in the data set with LTC-14 [5], in the data set with LTC-14 [6], in the data set with LTC-14 [7] and in the data set on LTC-14 [8] was “Active” throughout. Further, the inhibition entry in the data set with LTC-14 [9] and with LTC-14 [10] was “Active” in each case. Also, the Activity entry in [11] is “Non-Toxic”.
Regarding `CCn1cc(C(CC)(CC)c2ccc(OCC(C)O)c(C)c2)cc1C(=O)NCC1CCCO1` (configuration not stated), in data set [1] (filed as agonist), the RBA was 60%. Further, in [2], the half-maximal inhibitory concentration (IC50) was over 10 µM. Also, the inhibition entry in the data set with LTC-14 [3], in the data set with LTC-14 [4] and with LTC-14 [5] was “Active” each time.
Regarding `CCn1c(C(=O)NCCN(C)C)ccc1C(CC)(CC)c1ccc(OCCC(C)(C)O)c(C)c1`, the RBA in data set [1] (filed as agonist) was determined as 48%. In data set [2], the concentration for half-maximal inhibition (IC50) was over 10 µM. The inhibition result in the data set on LTC-14 [3], with LTC-14 [4] and in the data set on LTC-14 [5] was “Active” throughout.
As for `CCn1c(C(=O)NCCCN2CCOCC2)ccc1C(CC)(CC)c1ccc(OCCC(C)(C)O)c(C)c1`, the RBA in data set [1] (filed as agonist) was 63%. In addition, the IC50 in [2] is over 10 µM. Moreover, the inhibition entry in the data set with LTC-14 [3], in the data set on LTC-14 [4] and in the data set on LTC-14 [5] was “Active” each time.
Take `CCN(CC)CCCNC(=O)c1cc(C(CC)(CC)c2ccc(OCC(O)c3ccccc3)c(C)c2)cn1CC` (configuration not stated): in [1] (filed as agonist), the RBA was determined as 59%. Moreover, in [2], the 50% inhibitory concentration (IC50) is over 10 µM. The inhibition entry with LTC-14 [3], in the data set with LTC-14 [4] and in the data set with LTC-14 [5] was “Active” each time.
Take `CCN(CC)CCCNC(=O)c1ccc(C(CC)(CC)c2ccc(OCCCCCC(C)(C)O)c(C)c2)n1CC`: the RBA in data set [1] turned out to be 20%. In addition, the IC50 in data set [2] is over 10 µM. In addition, the inhibition entry in the data set with LTC-14 [3], in the data set with LTC-14 [4] and in the data set with LTC-14 [5] was “Active” throughout.
For the molecule `CCN(CC)CCCNC(=O)c1ccc(C(CC)(CC)c2ccc(OCC(O)c3ccccc3)c(C)c2)n1CC` (configuration not stated), the RBA in data set [1] (filed as agonist) was 75%. In addition, the IC50 in [2] is over 10 µM. Further, the inhibition result with LTC-14 [3], in the data set on LTC-14 [4] and with LTC-14 [5] was “Active” throughout.
`CCn1cc(C(CC)(CC)c2ccc(OCC(C)O)c(C)c2)cc1C(=O)NCCN(C)C` (configuration not stated): the RBA in data set [1] (filed as agonist) came out at 70%. For the same molecule, the IC50 in data set [2] was over 10 µM. Moreover, the inhibition entry with LTC-14 [3], in the data set on LTC-14 [4] and in the data set with LTC-14 [5] was “Active” in each case.
As to `CCC(O)COc1ccc(C(CC)(CC)c2ccc(C(=O)NCCCN(CC)CC)n2CC)cc1C` (configuration not stated), the RBA in data set [1] is 28%. In addition, the IC50 in [2] is over 10 µM. Besides, the inhibition result with LTC-14 [3], in the data set on LTC-14 [4] and in the data set with LTC-14 [5] was “Active” each time.
As for `CCn1cc(C(CC)(CC)c2ccc(OCC(C)O)c(C)c2)cc1C(=O)NCC1CCOCC1` (configuration not stated), in data set [1] (filed as agonist), the RBA stood at 67%. Besides, the IC50 in data set [2] was over 10 µM. Besides, the inhibition result in the data set on LTC-14 [3], in the data set with LTC-14 [4] and in the data set on LTC-14 [5] was “Active” throughout.
For the molecule `CCCC(O)(CCC)CCCCOc1ccc(C(CC)(CC)c2ccc(C(=O)NCCCN(CC)CC)n2CC)cc1C`, the RBA in [1] (filed as agonist) came to 64%. Besides, in data set [2], the half-inhibitory concentration (IC50) is over 10 µM. Besides, the inhibition entry in the data set on LTC-14 [3], with LTC-14 [4] and in the data set on LTC-14 [5] was “Active” each time.
Consider `CCN(CC)CCCNC(=O)c1cc(C(CC)(CC)c2ccc(OCCCCCC(O)(CC)CC)c(C)c2)cn1CC`, for which the RBA in [1] was found to be 32%. Further, the IC50 in [2] is over 10 µM. Further, the inhibition result with LTC-14 [3], with LTC-14 [4] and with LTC-14 [5] was “Active” each time.
Turning to `CCN(CC)CCCNC(=O)c1cc(C(CC)(CC)c2ccc(OCCC(C)(C)O)c(C)c2)cn1CC`, the RBA in [1] (filed as agonist) turned out to be 67%. The IC50 in data set [2] was over 10 µM. The inhibition result with LTC-14 [3], in the data set with LTC-14 [4] and in the data set on LTC-14 [5] was “Active” throughout.
For the molecule `CCN(CC)CCCNC(=O)c1ccc(C(CC)(CC)c2ccc(OCC(C)O)c(C)c2)n1CC` (configuration not stated), the RBA in data set [1] was 30%. Moreover, in data set [2], the IC50 was over 10 µM. The inhibition entry in the data set with LTC-14 [3], in the data set on LTC-14 [4] and with LTC-14 [5] was “Active” each time.
With `CCN(CC)CCNC(=O)c1cc(C(CC)(CC)c2ccc(OCC(C)O)c(C)c2)cn1CC` (configuration not stated), in data set [1], the RBA entry is “inactive”. For the same molecule, in data set [2], the IC50 is over 10 µM. Also, the inhibition entry in the data set on LTC-14 [3], with LTC-14 [4] and with LTC-14 [5] was “Active” throughout.
Consider `CCN(CC)CCCNC(=O)c1ccc(C(CC)(CC)c2ccc(OCCCCC(C)(C)O)c(C)c2)n1CC`, for which the RBA in data set [1] is 26%. In data set [2], the IC50 was over 10 µM. For the same molecule, the inhibition result in the data set with LTC-14 [3], in the data set with LTC-14 [4] and in the data set on LTC-14 [5] was “Active” in each case.
In the case of `CCn1cc(C(CC)(CC)c2ccc(OCC(C)O)c(C)c2)cc1C(=O)NCCN1CCOCC1` (configuration not stated), the RBA in data set [1] is 36%. In addition, the half-inhibitory concentration (IC50) in [2] was over 10 µM. The inhibition result with LTC-14 [3], in the data set on LTC-14 [4] and in the data set with LTC-14 [5] was “Active” each time.
For `CCN(CC)CCCNC(=O)c1ccc(C(CC)(CC)c2ccc(OCCCCCC(O)(CC)CC)c(C)c2)n1CC`, the RBA in data set [1] worked out at 33%. In addition, in data set [2], the IC50 was over 10 µM. The inhibition result with LTC-14 [3], in the data set with LTC-14 [4] and in the data set with LTC-14 [5] was “Active” throughout.
As to `CCN(CC)CCCNC(=O)c1ccc(C(CC)(CC)c2ccc(OCCCC(O)(CC)CC)c(C)c2)n1CC`, the RBA in data set [1] was 23%. In addition, the IC50 in data set [2] is over 10 µM. Besides, the inhibition entry with LTC-14 [3], in the data set on LTC-14 [4] and in the data set with LTC-14 [5] was “Active” in each case.
`CCN(CC)CCCNC(=O)c1cc(C(CC)(CC)c2ccc(OCC(C)O)c(C)c2)cn1CC` (configuration not stated): the RBA in data set [1] (filed as agonist) came to 78%. Moreover, the concentration for half-maximal inhibition (IC50) in data set [2] is over 10 µM. For the same molecule, the inhibition result in the data set on LTC-14 [3], with LTC-14 [4] and in the data set with LTC-14 [5] was “Active” in each case.

Broadly, the IC50 is the point on the concentration scale where inhibition reaches its midpoint.
